Assay results taken from ChEMBL document CHEMBL4400513, “Aurone derivatives as promising antibacterial agents against resistant Gram-positive pathogens” (Eur J Med Chem, 2019).
In brackets after ≈: the same amount, converted by molar mass. Activity calls are given as the source filed them. No cut-off for these calls is given here.

Legend:
Acinetobacter baumannii [1] = experiment: Bactericidal activity against Acinetobacter baumannii in aerobic condition; assay type: functional, organism-based
Procedure, shortened: (§1)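 From the MIC plates, 10 µL from each well without growth was streaked onto agar suited to the organism and incubated under that organism's growth conditions. Colonies were then counted; MBC = lowest concentration allowing ≤1 colony, i.e. killing 99.9% of bacteria.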

Arthrobacter gandavensis [2] = experiment: Antimicrobial activity against Arthrobacter gandavensis after 18 to 24 hrs in aerobic condition by two-fold serial dilutions method; assay type: functional
Procedure, shortened: (§2)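 Colonies grown overnight (~16 h) in Mueller-Hinton broth at 37 °C, 200 rpm, diluted 1/100 and grown to log phase (OD600 ~0.6), then diluted to ~10^5 bacteria/mL. Exposed to 0 to 500 µM in 1:2 series (0.2% DMSO final control), aerobic, 37 °C, 18–24 h. OD600 read; MIC = lowest concentration without visible growth; n = 3.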

Klebsiella pneumoniae = experiment: Bactericidal activity against Klebsiella pneumoniae in aerobic condition; assay type: functional, organism-based; procedure, shortened: as §1
Vibrio alginolyticus = experiment: Bactericidal activity against Vibrio alginolyticus in aerobic condition; assay type: functional, organism-based
Procedure, shortened: (§3)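 MH broth; log-phase bacteria (OD600 ~0.6) diluted to ~10^5 bacteria/mL and exposed to two-fold serial dilutions (0–500 µM; 0.2% DMSO final as vehicle control) at 37 °C, aerobic, 18–24 h. MIC is the lowest concentration preventing visible growth (OD600). MBC is found by streaking 10 µL from no-growth wells onto agar; the MBC is the concentration where ≤1 colony grew. n = 3.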

[3] = test system: Streptococcus thermophilus; experiment: Antimicrobial activity against Streptococcus thermophilus after 18 to 24 hrs in anaerobic condition by two-fold serial dilutions method; assay type: functional
Procedure, shortened: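 Precultures in BHI broth at 37 °C in an anaerobic cabinet, grown to log phase (OD600 ~0.6), then seeded at ~10^5 bacteria/mL. Two-fold dilutions from 0 to 500 µM, 0.2% DMSO final as control. Plates incubated anaerobically at 37 °C for 18–24 h, OD600 read; MIC = lowest concentration giving no visible growth; independent triplicate.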

Aspergillus niger [4] = experiment: Antifungal activity against Aspergillus niger after 48 hrs by two-fold serial dilutions method; assay type: functional
Procedure, shortened: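 Two-fold serial dilution MIC, 0 to 500 µM, from 200 mM DMSO stocks; 0.2% DMSO final as vehicle control. Inoculum about 10^5 cells/mL. Organism maintained on potato dextrose agar and in RPMI. Plates incubated 48 h at 35 °C, then OD600 read; MIC taken as lowest concentration with no visible growth; n = 3 independent runs.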

Aspergillus flavus [5] = experiment: Fungicidal activity against Aspergillus flavus; assay type: functional, organism-based
Procedure, shortened: (§4)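 Filamentous fungi grown on potato dextrose agar and tested in RPMI medium with two-fold serial dilutions (0–500 µM, 0.2% DMSO final). Plates held at room temperature for 2 to 5 days, then OD600 read; MIC taken as the lowest concentration with no visible growth. The fungicidal endpoint is ≤1 colony after streaking 10 µL of no-growth wells on agar. n = 3.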

Klebsiella variicola = experiment: Bactericidal activity against Klebsiella variicola in aerobic condition; assay type: functional, organism-based; procedure, shortened: as §1
Acinetobacter baumannii [6] = experiment: Antimicrobial activity against Acinetobacter baumannii MRS after 18 to 24 hrs in aerobic condition by two-fold serial dilutions method; assay type: functional; procedure, shortened: as §2
Candida albicans = experiment: Antifungal activity against Candida albicans after 2 to 5 days by two-fold serial dilutions method; assay type: functional
Aspergillus flavus [7] = experiment: Antifungal activity against Aspergillus flavus after 2 to 5 days by two-fold serial dilutions method; assay type: functional
Procedure, shortened: (§5)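 Broth two-fold serial dilution MIC, 0 to 500 µM (1:2 steps), from 200 mM DMSO stocks; 0.2% DMSO final as vehicle control. Inoculum about 10^5 cells/mL. Strains maintained on potato dextrose agar and in RPMI medium. Plates held at room temperature for 2 to 5 days, OD600 read; MIC = lowest concentration preventing visible growth; independent triplicate.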

Stachybotrys chartarum = experiment: Antifungal activity against Stachybotrys chartarum after 2 to 5 days by two-fold serial dilutions method; assay type: functional; procedure, shortened: as §5
Acinetobacter baumannii [8] = experiment: Antimicrobial activity against Acinetobacter baumannii after 18 to 24 hrs in aerobic condition by two-fold serial dilutions method; assay type: functional; procedure, shortened: as §2
Clostridioides difficile = experiment: Bactericidal activity against Clostridium difficile in anaerobic condition; assay type: functional, organism-based; procedure, shortened: as §1
Aspergillus ochraceus = experiment: Fungicidal activity against Aspergillus ochraceus; assay type: functional, organism-based; procedure, shortened: as §4
Fusarium graminearum = experiment: Antifungal activity against Fusarium graminearum after 2 to 5 days by two-fold serial dilutions method; assay type: functional
Procedure, shortened: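 F. graminearum grown on potato dextrose agar and in RPMI medium. Broth microdilution by NCCLS, two-fold serial dilution 0–500 µM, DMSO 0.2% final as vehicle control. Plates kept at room temperature 2 to 5 days, OD600 read; MIC taken as lowest concentration with no visible growth. Independent triplicate.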

Arthrobacter gandavensis [9] = experiment: Bactericidal activity against Arthrobacter gandavensis in aerobic condition; assay type: functional, organism-based; procedure, shortened: as §1
Fusarium verticillioides = experiment: Antifungal activity against Fusarium verticillioides after 2 to 5 days by two-fold serial dilutions method; assay type: functional; procedure, shortened: as §5
Aspergillus niger [10] = experiment: Fungicidal activity against Aspergillus niger after 48 hrs; assay type: functional, organism-based
Procedure, shortened: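 A. niger in RPMI medium, two-fold serial dilutions 0–500 µM (0.2% DMSO final). Incubation at 35 °C for 48 h; OD600 read, MIC as the lowest concentration with no visible growth. Killing concentration determined by streaking 10 µL from no-growth wells on agar, where ≤1 colony grew. Triplicate.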

BEAS-2B = experiment: Cytotoxicity against human BEAS2B cells assessed as reduction in cell viability after 48 hrs by Resazurin dye-based assay; conditions: for IC50: Homo sapiens, BEAS-2B; for Activity: human, beas-2b
Procedure, shortened: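 Normal human lung epithelial (BEAS-2B) and lung fibroblast (IMR-90) cells were grown in DMEM with 10% FCS. Cells were seeded at ~10^4/well, grown to confluence (48–72 h), then exposed to increasing concentrations for 48 h at 37 °C, 5% CO2, with 0.2% DMSO as control. Resazurin was added for 4 h and fluorescence read at 530/590 nm. Viability was normalized to DMSO wells and IC50 calculated.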

Pseudomonas aeruginosa = experiment: Bactericidal activity against Pseudomonas aeruginosa in aerobic condition; assay type: functional, organism-based; procedure, shortened: as §3
[11] = Therapeutic index, ratio of IC50 for human BEAS2B cells to MIC for methicillin-resistant Staphylococcus aureus; assay type: toxicity; conditions: read-out: TI
Procedure, shortened: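 IC50 measured on confluent normal human BEAS-2B or IMR-90 cells (DMEM, 10% FCS) after 48 h exposure with DMSO 0.2% as control. Resazurin read after 4 h (ex 530/em 590 nm), normalised to DMSO-treated cells. Index obtained by comparing this IC50 with the bacterial MIC.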

Escherichia coli = experiment: Antimicrobial activity against Escherichia coli MRS after 18 to 24 hrs in aerobic condition by two-fold serial dilutions method; assay type: functional; procedure, shortened: as §2
Staphylococcus aureus = experiment: Antimicrobial activity against methicillin-resistant Staphylococcus aureus after 18 to 24 hrs in aerobic condition by two-fold serial dilutions method; assay type: functional
Procedure, shortened: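 Strains grown on LB at 37 °C aerobically, then in Mueller-Hinton broth overnight at 200 rpm and brought to log phase (OD600 ~0.6). About 10^5 bacteria/mL exposed to two-fold serial dilutions 0–500 µM, DMSO 0.2% final as control. Aerobic incubation at 37 °C for 18–24 h; OD600 read; MIC = lowest concentration inhibiting visible growth. n = 3.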

Bacillus subtilis = experiment: Bactericidal activity against Bacillus subtilis in aerobic condition; assay type: functional, organism-based; procedure, shortened: as §1

Row | SMILES | Activity (Acinetobacter baumannii [1]) | MIC (Arthrobacter gandavensis [2]) [µM] | Activity (Klebsiella pneumoniae) | Activity (Vibrio alginolyticus) | MIC [3] [µM] | MIC (Aspergillus niger [4]) [µM] | Activity (Aspergillus flavus [5]) | Activity (Klebsiella variicola) | MIC (Acinetobacter baumannii [6]) [µM] | MIC (Candida albicans) [µM] | MIC (Aspergillus flavus [7]) [µM] | MIC (Stachybotrys chartarum) [µM] | MIC (Acinetobacter baumannii [8]) [µM] | Activity (Clostridioides difficile) | Activity (Aspergillus ochraceus) | MIC (Fusarium graminearum) [µM] | Activity (Arthrobacter gandavensis [9]) | MIC (Fusarium verticillioides) [µM] | Activity (Aspergillus niger [10]) | IC50 (BEAS-2B) [µM] | other results
1 | O=C1/C(=C/c2ccc(F)cc2)Oc2cc(O)cc(O)c21 | Active | 15.6 (≈ 4.25 µg/mL) | Active | Active | 31.2 (≈ 8.51 µg/mL) | > 500 | Active | Active | > 500 | > 500 | > 500 | > 500 | > 500 | Active | Active | > 500 | Active | > 500 | Active | 590 | Activity (BEAS-2B): Dose-dependent effect; Activity (Pseudomonas aeruginosa): Active; selectivity ratio [11]: 76; MIC (Escherichia coli): > 500 µM; MIC (Staphylococcus aureus): 7.8 to 15.6 µM (≈ 2.12 to 4.25 µg/mL); Activity (Bacillus subtilis): Active
2 | O=C1/C(=C/c2ccccc2)Oc2cc(O)cc(O)c21 | Active | 31.2 (≈ 7.95 µg/mL) | Active | Active | 31.2 (≈ 7.95 µg/mL) | 62.5 (≈ 15.9 µg/mL) | Active | Active | > 500 | > 500 | > 500 | > 500 | > 500 | Active | Active | 31.2 (≈ 7.95 µg/mL) | Active | > 500 | Active | 280 | Activity (BEAS-2B): Dose-dependent effect; Activity (Pseudomonas aeruginosa): Active; MIC (Escherichia coli): > 500 µM; MIC (Staphylococcus aureus): 15.6 to 31.2 µM (≈ 3.97 to 7.95 µg/mL); Activity (Bacillus subtilis): Active
3 | COc1cc(/C=C2\Oc3cc(O)cc(O)c3C2=O)ccc1OCc1ccccc1 | Active | 31.2 (≈ 12.2 µg/mL) | Active | Active | 125 (≈ 48.8 µg/mL) | > 500 | Active | Active | > 500 | 125 (≈ 48.8 µg/mL) | > 500 | > 500 | > 500 | Active | Active | 500 (≈ 195 µg/mL) | Active | > 500 | Active | 190 | Activity (BEAS-2B): Dose-dependent effect; Activity (Pseudomonas aeruginosa): Active; MIC (Escherichia coli): > 500 µM; MIC (Staphylococcus aureus): 15.6 µM (≈ 6.09 µg/mL); Activity (Bacillus subtilis): Active
